# Shown is part of a subset that was picked to be rich in hits.
# Redox H2O2 prof: compounds producing H2O2 with reducing agent – biochemical, NIH compound library profiling, artefact control for MLSCN library redox annotation, primary screen; DTT-dependent redox cycling H2O2, phenol red/HRP absorbance; 100% = 100 µM peroxide control, 0% = buffer; 0.03% of 200,000 active; activation, % at 10 µM; AID 878, 2007;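 active = activation of at least 50% relative to the plate's high and low controls in the primary single-dose screen; inactive = activation below 50%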;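 also: compound incubated with DTT at 0.8 mM final as the reducing agent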
# PfGluPho inh: PfG6PD enzyme inhibitors, primary screen, biochemical, fluorescence intensity, uHTS; inhibition, % at 20 µM; PfGluPho enzyme, NADPH resazurin-diaphorase fluorescence; 0.78% of 350,000 active; glucose-6-phosphate dehydrogenase-6-phosphogluconolactonase (Plasmodium falciparum 3D7);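 active = inhibition reaching at least a set limit at 20 µM in the primary screen, cut at about 59% in these data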;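 also: 0% = DMSO wells with substrate and 100% = DMSO wells lacking glucose-6-phosphate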
# Diaphorase act: compounds boosting diaphorase resazurin reduction – biochemical, uHTS, resorufin fluorescence, counter-screen for diaphorase-coupled primary assays, primary screen | Diaphorase/resazurin coupled assay, 16 min; active compounds read high; 1 = vehicle wells, 0 = NADH-free wells | activation factor at 20 µM | 0.005% of 190,000 active | AID 1229, 2008;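 active = diaphorase activity raised at least twofold by the compound at 20 µM; inactive = activation factor below 2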
#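 Material: Purified diaphorase enzyme from Clostridium kluyveri | Buffer or medium: 50 mM HEPES pH 7.4 with 4.542 mM MgCl2, 0.005% Tween 20 | Times: 16 min enzyme reaction, ambient temperature | Signal: Red resorufin fluorescence at 544/590 nm excitation/emission | Measure: Increased resorufin signal from activators or reducing compounds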
# Diaphorase inh: diaphorase inhibitors and chemical oxidizers, primary screen, counter-screen for diaphorase-coupled primary assays, biochemical, uHTS, resorufin fluorescence; diaphorase resazurin-to-resorufin fluorescence, NADH, 16 min; bacterial (C. kluyveri) enzyme, not human; inhibition, % at 20 µM; 0.69% of 190,000 active;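 active = primary screen inhibition at 20 µM above a set limit, cut at about 50% in these data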;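 also: plate controls were DMSO with full reaction for no effect and wells lacking NADH for full effect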
#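 Assay system: diaphorase enzyme from Clostridium kluyveri; Input: enzyme working solution with 0.14 U/mL diaphorase; Timing: 16 min at room temperature; Technique: resorufin fluorescence, excitation 544 nm, emission 590 nm; Benchmarks: positive control minus NADH, DMSO neutral control.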
# G6PDH CS: L. mesenteroides G6PDH inhibitors, counter-screen for G6PDH-coupled screening assays, biochemical, Leuconostoc mesenteroides enzyme | Purified L. mesenteroides G6PDH, diaphorase/resazurin coupled fluorescence, 45 min | glucose-6-phosphate dehydrogenase [Leuconostoc mesenteroides] | 0.12% of 200,000 active | AID 1020, 2008 | inhibition, % at 5 µM
# Lmaj promast: Leishmania major promastigote growth inhibition, primary screen. AID 1063, 2008. 9% of 200,000 active. Leishmania major promastigotes, resazurin fluorescence viability. inhibition, % at 10 µM;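 also: promastigotes grown with compound for 44 hours at 28 °C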
# PfGluPho conf: PfG6PD inhibitors, hit retest, confirmation, biochemical, fluorescence intensity, single concentration; recombinant PfGluPho, NADPH-diaphorase-resazurin fluorescence; 34% of 2,400 active; shares compounds with PfGluPho inh; AID 504753, 2011; inhibition, % at 20 µM;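 active = inhibition of at least 50% at 20 µM in any single replicate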;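 also: 0% = DMSO with substrate and 100% = DMSO lacking glucose-6-phosphate substrate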
# Diaph ctr 10uM: diaphorase inhibitors and chemical oxidizers, confirmation, counter-screen for P. falciparum G6PD inhibitor project, biochemical, fluorescence intensity, 10 µM NADPH; shares compounds with PfGluPho inh; diaphorase-coupled resazurin reduction, NADPH 10 uM; inhibition, % at 20 µM; 39% of 820 active;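 active = average inhibition reaching 50% or more with the compound at 20 µM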;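 also: resorufin red fluorescence formed as diaphorase reduces resazurin using NADPH; 0% = DMSO with enzyme and 100% = DMSO without enzyme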
# Diaph ctr 30uM: diaphorase inhibitors and chemical oxidizers, confirmation, counter-screen for P. falciparum G6PD inhibitor project, biochemical, fluorescence intensity, 30 µM NADPH; shares compounds with PfGluPho inh; Diaphorase/resazurin coupled assay, resorufin fluorescence; inhibition, % at 20 µM; 29% of 820 active; AID 504863, 2011;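 active = inhibition averaging 50% or more, tested at 20 µM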;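 also: 0% = DMSO with enzyme and 100% = DMSO wells lacking diaphorase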
# Numbers without * were called inactive; . = no result shown. Rule as the data show it, unless noted: active = inhibition above about 50%; inactive = the rest.
SMILES,Redox H2O2 prof,PfGluPho inh,Diaphorase act,Diaphorase inh,G6PDH CS,Lmaj promast,PfGluPho conf,others
O=C(Cc1cccs1)Nc1cccc(-c2nc3cc4ccccc4cc3[nH]2)c1,0,63*,0.8,19,7,50,7,
O=C(/C=C/c1ccccc1)Nc1cccc(S(=O)(=O)Nc2ccccc2F)c1,-1,71*,0.7,28,-2,0,46,
CC(C(=O)N1CCc2ccccc2C1)N(c1ccccc1)S(C)(=O)=O (stereo not given),.,3,.,.,.,.,.,
O=C(CNS(=O)(=O)c1ccc(Cl)c(C(F)(F)F)c1)NC1CCCCC1,.,2,.,.,.,.,.,
O=[N+]([O-])c1ccc2c(c1)-c1ccccc1C2O (stereo not given),.,114*,.,.,.,.,97*,Diaph ctr 10uM=37;Diaph ctr 30uM=19
Nc1ccc(S(N)(=O)=O)cc1N,.,60*,.,.,.,.,4,
COc1ccc(NC(=S)N(CCC(C)C)C2CCN(C(C)C)CC2)cc1Cl,.,69*,.,.,.,.,83*,Diaph ctr 10uM=-13;Diaph ctr 30uM=-14
COc1ccc2[nH]c3c(C)c4ccncc4c(C)c3c2c1,.,60*,.,.,.,.,-23,
Cn1c(C(=O)Nc2ccc3c(c2)OCCO3)cc2sccc21,1,66*,0.9,13,-5,10,18,
COc1cc(OC)c(NC(=O)c2cc3ccccc3cc2O)cc1Cl,.,85*,.,.,.,.,23,
CCn1c(N)c(C(=O)NC)sc1=S,-1,80*,0.9,7,3,-13,50*,Diaph ctr 10uM=-27;Diaph ctr 30uM=-20
Cc1nc2scc(-c3ccccc3)c2c(=O)n1N,-1,-20,0.8,17,1,-5,.,
Cc1ccc(-c2nc3c(=O)n(-c4ccccc4)c4c(c(=O)n(C)c(=O)n4C)c3o2)cc1,.,-12,.,.,.,.,.,
O=c1[nH]nc(CNc2ccc(O)cc2)c2ccccc12,1,59*,0.7,28,9,-1,48*,Diaph ctr 10uM=1;Diaph ctr 30uM=6
Cc1cc(CN2CCCC(CO)(Cc3cccc(Cl)c3)C2)n[nH]1 (stereo not given),1,-6,1,4,7,29,.,
CC(C)CC1Nc2ccc(C(=O)NCCCN3CCCCC3C)cc2NC1=O (stereo not given),.,2,.,.,.,.,.,
O=C(NNC(=S)NC(=O)c1ccccc1Cl)c1cccc([N+](=O)[O-])c1,.,-6,.,.,.,.,.,
C/C(Cn1nnc([N+](=O)[O-])n1)=N\NC(=O)c1ccccc1O,.,67*,.,.,.,.,75*,Diaph ctr 10uM=31;Diaph ctr 30uM=34
Cc1cc(C(=O)O)ccc1-n1c(C)cc(C=C2C(=O)c3ccccc3C2=O)c1C,-2,80*,0.7,29,0,1,47*,Diaph ctr 10uM=60*;Diaph ctr 30uM=41
CCCN(CC(=O)Nc1ccccc1C)C(=O)c1cc2ccccc2oc1=O,.,2,.,.,.,.,.,
COC(=O)c1cc2ccccc2c(-c2c(OC)c(C(=O)OC)cc3ccccc23)c1OC,-6,89*,0.7,29,6,45,33,
Cn1cc(SCC(=O)N2CCCc3ccccc32)c2ccccc21,-1,60*,0.9,15,-29,16,23,
COc1cc(/C=C2\OC(=O)c3c(OC)cccc32)ccc1O,0,74*,0.9,8,3,3,14,
O=[N+]([O-])c1c(Nc2ccc(O)cc2)cc(Cl)c2nonc12,.,60*,.,.,.,.,23,
C=CCN(CC=C)C(=S)NC(=O)c1ccc(OC)cc1,-1,-16,0.9,6,18,8,.,
SMILES,Redox H2O2 prof,PfGluPho inh,Diaphorase act,Diaphorase inh,G6PDH CS,Lmaj promast,PfGluPho conf,others
CCOC(=O)C(=O)NNc1cccc(C)c1C,-1,-15,0.9,6,0,-7,.,
COc1ccccc1N1C(=O)C=C(Sc2nc(C)cc(C)n2)C1=O,.,79*,.,.,.,.,87*,Diaph ctr 10uM=-4;Diaph ctr 30uM=-15
CCC(C)NC(=O)CC(c1ccccc1)c1cc(C)ccc1O (stereo not given),-4,0,1,2,-5,2,.,
COc1cc2ncnc(NCc3ccc(F)cc3)c2cc1OC,.,3,.,.,.,.,.,
O=C(CCCSc1ccc(Cl)cc1)Nc1cc(S(=O)(=O)N2CCOCC2)ccc1O,.,74*,.,.,.,.,25,
Cc1cc(C)c(S(=O)(=O)c2cc(F)ccc2C)c(Cl)n1,.,-1,.,.,.,.,.,
Cc1ccc(-c2cc(Cc3ccncc3)c(=O)[nH]n2)cc1,.,2,.,.,.,.,.,
CC(Cc1ccccc1)NC(=O)/C=C/c1ccc([N+](=O)[O-])cc1 (stereo not given),0,6,0.7,27,-4,6,.,
O=C(Nc1ncc([N+](=O)[O-])s1)c1cccc([N+](=O)[O-])c1,.,103*,.,.,.,.,89*,Diaph ctr 10uM=77*;Diaph ctr 30uM=69*
O=C(c1cc(-c2ccccc2Cl)on1)N1CCN(C(=O)c2ccco2)CC1,2,11,0.8,16,4,-11,.,
c1ccc(C2Nc3ccccc3-c3nc4ccccc4n32)nc1 (stereo not given),0,-2,0.9,11,1,46,.,
CC(=O)c1ccc(-n2c(-c3cc(-c4ccco4)[nH]n3)n[nH]c2=S)cc1,0,18,0.9,12,1,-1,.,
Cc1ccc(S(=O)(=O)N2CCN(C(=O)CN3CCN(c4ccc(O)cc4)CC3)CC2)cc1,.,64*,.,.,.,.,25,
O=C(c1ccco1)N1CCN(C(=O)c2cnn(-c3ccc(Cl)cc3)c2C2CCNCC2)CC1,.,13,.,.,.,.,.,
O=C(COC(=O)c1ccc(Cl)nc1)NC1CCCc2ccccc21 (stereo not given),.,6,.,.,.,.,.,
COc1ccc(C(=O)NC(C)c2nnc(SCC(=O)Nc3nc4ccccc4s3)n2C)cc1 (stereo not given),0,-32,0.9,14,-2,-8,.,
CCc1nnc(NC(=O)c2cccc(OC)c2)s1,0,62*,0.9,9,4,3,42,
CCc1cc(=O)n2[nH]c(-c3ccccc3)c(-c3ccccc3)c2n1,.,-2,.,.,.,.,.,
